{
  "source": "ChEMBL document CHEMBL1932938",
  "about": "“From COX-2 inhibitor nimesulide to potent anti-cancer agent: synthesis, in vitro, in vivo and pharmacokinetic evaluation” (Eur J Med Chem, 2012)",
  "assay_type_in_all_cases": "functional",
  "key": {"SK-BR-3 [1]": {"system": "SK-BR-3", "experiment": "Cell cycle arrest in human SK-BR-3 cells assessed as accumulation at Sub-G1 phase at 5 uM after 6 hrs using propidium iodide staining by FACS analysis"}, "SK-BR-3 [2]": {"system": "SK-BR-3", "experiment": "Cell cycle arrest in human SK-BR-3 cells assessed as accumulation at Sub-G1 phase at 0.50 uM after 24 hrs using propidium iodide staining by FACS analysis"}, "MDA-MB-435": {"system": "MDA-MB-435", "experiment": "Growth inhibition of human MDA-MB-435 cells after 48 hrs by SRB assay"}, "SK-BR-3 [3]": {"system": "SK-BR-3", "experiment": "Cell cycle arrest in human SK-BR-3 cells assessed as accumulation at G2/M phase at 0.10 uM after 18 hrs using propidium iodide staining by FACS analysis", "method_in_brief": "(§1)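 SKBR-3 cells in RPMI1640 with 10% heat-inactivated FBS at 37 °C and 5% CO₂ were treated for the stated times. Cells were fixed overnight in 70% EtOH at −20 °C, then stained with propidium iodide buffer (38 mM sodium citrate pH 7.5, 69 µM PI, 120 µg/mL RNase A) for 15 min at room temperature in the dark. Up to 1×10⁴ gated cells were analyzed by flow cytometry, giving percent distribution per phase.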"}, "SK-BR-3 [4]": {"system": "SK-BR-3", "experiment": "Cell cycle arrest in human SK-BR-3 cells assessed as accumulation at G1 phase at 0.50 uM after 6 hrs using propidium iodide staining by FACS analysis", "method_in_brief": "as §1"}, "UACC-257": {"system": "UACC-257", "experiment": "Growth inhibition of human UACC257 cells after 48 hrs by SRB assay"}, "SK-BR-3 [5]": {"system": "SK-BR-3", "experiment": "Cell cycle arrest in human SK-BR-3 cells assessed as accumulation at G1 phase at 0.10 uM after 24 hrs using propidium iodide staining by FACS analysis", "method_in_brief": "as §1"}, "SK-BR-3 [6]": {"system": "SK-BR-3", "experiment": "Cell cycle arrest in human SK-BR-3 cells assessed as accumulation at G1 phase at 0.10 uM after 18 hrs using propidium iodide staining by FACS analysis", "method_in_brief": "as §1"}, "SK-BR-3 [7]": {"system": "SK-BR-3", "experiment": "Cell cycle arrest in human SK-BR-3 cells assessed as accumulation at S phase at 5 uM after 18 hrs using propidium iodide staining by FACS analysis"}, "SK-BR-3 [8]": {"system": "SK-BR-3", "experiment": "Cell cycle arrest in human SK-BR-3 cells assessed as accumulation at Sub-G1 phase at 0.25 uM after 6 hrs using propidium iodide staining by FACS analysis"}, "SK-BR-3 [9]": {"system": "SK-BR-3", "experiment": "Cell cycle arrest in human SK-BR-3 cells assessed as accumulation at G1 phase at 0.10 uM after 6 hrs using propidium iodide staining by FACS analysis", "method_in_brief": "as §1"}, "SK-BR-3 [10]": {"system": "SK-BR-3", "experiment": "Cell cycle arrest in human SK-BR-3 cells assessed as accumulation at G1 phase at 5 uM after 3 hrs using propidium iodide staining by FACS analysis", "method_in_brief": "as §1"}, "SK-BR-3 [11]": {"system": "SK-BR-3", "experiment": "Cell cycle arrest in human SK-BR-3 cells assessed as accumulation at Sub-G1 phase at 0.25 uM after 12 hrs using propidium iodide staining by FACS analysis"}, "SK-OV-3": {"system": "SK-OV-3", "experiment": "Growth inhibition of human SKOV3 cells after 48 hrs by SRB assay"}, "Malme-3M": {"system": "Malme-3M", "experiment": "Growth inhibition of human MALME-3M cells after 48 hrs by SRB assay"}, "SK-BR-3 [12]": {"system": "SK-BR-3", "experiment": "Cell cycle arrest in human SK-BR-3 cells assessed as accumulation at S phase at 0.50 uM after 24 hrs using propidium iodide staining by FACS analysis"}, "SK-BR-3 [13]": {"system": "SK-BR-3", "experiment": "Cell cycle arrest in human SK-BR-3 cells assessed as accumulation at G2/M phase at 5 uM after 24 hrs using propidium iodide staining by FACS analysis", "method_in_brief": "as §1"}, "EKVX": {"system": "EKVX", "experiment": "Growth inhibition of human EKVX cells after 48 hrs by SRB assay"}, "MCF7": {"system": "MCF7", "experiment": "Growth inhibition of human MCF7 cells after 48 hrs by SRB assay"}, "SK-BR-3 [14]": {"system": "SK-BR-3", "experiment": "Cell cycle arrest in human SK-BR-3 cells assessed as accumulation at S phase at 0.50 uM after 18 hrs using propidium iodide staining by FACS analysis"}, "SK-BR-3 [15]": {"system": "SK-BR-3", "experiment": "Cell cycle arrest in human SK-BR-3 cells assessed as accumulation at Sub-G1 phase at 0.25 uM after 24 hrs using propidium iodide staining by FACS analysis"}, "SK-BR-3 [16]": {"system": "SK-BR-3", "experiment": "Cell cycle arrest in human SK-BR-3 cells assessed as accumulation at S phase at 0.10 uM after 18 hrs using propidium iodide staining by FACS analysis", "method_in_brief": "as §1"}, "HCC 2998": {"system": "HCC 2998", "experiment": "Growth inhibition of human HCC2998 cells after 48 hrs by SRB assay"}, "MDA-MB-231": {"system": "MDA-MB-231", "experiment": "Growth inhibition of human MDA-MB-231 cells after 48 hrs by SRB assay"}, "NCI-H522": {"system": "NCI-H522", "experiment": "Growth inhibition of human NCI-H522 cells after 48 hrs by SRB assay"}, "RXF 393": {"system": "RXF 393", "experiment": "Growth inhibition of human RXF393 cells after 48 hrs by SRB assay"}, "SK-BR-3 [17]": {"system": "SK-BR-3", "experiment": "Cell cycle arrest in human SK-BR-3 cells assessed as accumulation at S phase at 0.25 uM after 24 hrs using propidium iodide staining by FACS analysis"}, "[18]": {"details": "read-out: LC50 (the source's name)"}},
  "data": [
    {"smiles": "Cc1ccc(C)c(COc2cc(NC(=O)c3ccc4c(c3)OCO4)ccc2N(C)S(C)(=O)=O)c1", "values": [
      {"measurement": "Activity", "setting": "SK-BR-3 [1]", "value": 3.42, "unit": "%"},
      {"measurement": "Activity", "setting": "SK-BR-3 [2]", "value": 27.94, "unit": "%"},
      {"measurement": "growth inhibition (GI)", "setting": "MDA-MB-435", "value": "Dose-dependent effect"},
      {"measurement": "GI50", "setting": "MDA-MB-435; MDA-MB-435, 48 h", "value": 28.5, "unit": "nM"},
      {"measurement": "TGI", "setting": "MDA-MB-435; MDA-MB-435, 48 h", "value": 91.4, "unit": "nM"},
      {"measurement": "CC50", "setting": "MDA-MB-435; MDA-MB-435, 48 h, read-out: LC50 (the source's name)", "value": "> 100000", "unit": "nM"},
      {"measurement": "Activity", "setting": "SK-BR-3 [3]", "value": 9.71, "unit": "%"},
      {"measurement": "Activity", "setting": "SK-BR-3 [4]", "value": 67.1, "unit": "%"},
      {"measurement": "growth inhibition (GI)", "setting": "UACC-257", "value": "Dose-dependent effect"},
      {"measurement": "GI50", "setting": "UACC-257; UACC-257, 48 h", "value": 144, "unit": "nM"},
      {"measurement": "TGI", "setting": "UACC-257; UACC-257, 48 h", "value": "> 100000", "unit": "nM"},
      {"measurement": "CC50", "setting": "UACC-257; UACC-257, 48 h, read-out: LC50 (the source's name)", "value": "> 100000", "unit": "nM"},
      {"measurement": "Activity", "setting": "SK-BR-3 [5]", "value": 67.9, "unit": "%"},
      {"measurement": "Activity", "setting": "SK-BR-3 [6]", "value": 75.43, "unit": "%"},
      {"measurement": "Activity", "setting": "SK-BR-3 [7]", "value": 6.73, "unit": "%"},
      {"measurement": "Activity", "setting": "SK-BR-3 [8]", "value": 3.49, "unit": "%"},
      {"measurement": "Activity", "setting": "SK-BR-3 [9]", "value": 71.43, "unit": "%"},
      {"measurement": "Activity", "setting": "SK-BR-3 [10]", "value": 69.09, "unit": "%"},
      {"measurement": "Activity", "setting": "SK-BR-3 [11]", "value": 6.85, "unit": "%"},
      {"measurement": "growth inhibition (GI)", "setting": "SK-OV-3", "value": "Dose-dependent effect"},
      {"measurement": "GI50", "setting": "SK-OV-3; SK-OV-3, 48 h", "value": 285, "unit": "nM"},
      {"measurement": "TGI", "setting": "SK-OV-3; SK-OV-3, 48 h", "value": "> 100000", "unit": "nM"},
      {"measurement": "CC50", "setting": "SK-OV-3; SK-OV-3, 48 h, read-out: LC50 (the source's name)", "value": "> 100000", "unit": "nM"},
      {"measurement": "GI50", "setting": "Malme-3M", "value": 229, "unit": "nM"},
      {"measurement": "TGI", "setting": "Malme-3M", "value": "> 100000", "unit": "nM"},
      {"measurement": "growth inhibition (GI)", "setting": "Malme-3M", "value": "Dose-dependent effect"},
      {"measurement": "CC50", "setting": "Malme-3M; [18]", "value": "> 100000", "unit": "nM"},
      {"measurement": "Activity", "setting": "SK-BR-3 [12]", "value": 11.21, "unit": "%"},
      {"measurement": "Activity", "setting": "SK-BR-3 [13]", "value": 28.29, "unit": "%"},
      {"measurement": "GI50", "setting": "EKVX", "value": 598, "unit": "nM"},
      {"measurement": "TGI", "setting": "EKVX", "value": "> 100000", "unit": "nM"},
      {"measurement": "growth inhibition (GI)", "setting": "EKVX", "value": "Dose-dependent effect"},
      {"measurement": "CC50", "setting": "EKVX; [18]", "value": "> 100000", "unit": "nM"},
      {"measurement": "growth inhibition (GI)", "setting": "MCF7", "value": "Dose-dependent effect"},
      {"measurement": "TGI", "setting": "MCF7; MCF7, 48 h", "value": "> 100000", "unit": "nM"},
      {"measurement": "CC50", "setting": "MCF7; MCF7, 48 h, read-out: LC50 (the source's name)", "value": "> 100000", "unit": "nM"},
      {"measurement": "Activity", "setting": "SK-BR-3 [14]", "value": 7.28, "unit": "%"},
      {"measurement": "Activity", "setting": "SK-BR-3 [15]", "value": 24.95, "unit": "%"},
      {"measurement": "Activity", "setting": "SK-BR-3 [16]", "value": 8.71, "unit": "%"},
      {"measurement": "growth inhibition (GI)", "setting": "HCC 2998", "value": "Dose-dependent effect"},
      {"measurement": "TGI", "setting": "HCC 2998; HCC 2998, 48 h", "value": 392, "unit": "nM"},
      {"measurement": "CC50", "setting": "HCC 2998; HCC 2998, 48 h, read-out: LC50 (the source's name)", "value": 2970, "unit": "nM"},
      {"measurement": "growth inhibition (GI)", "setting": "MDA-MB-231", "value": "Dose-dependent effect"},
      {"measurement": "GI50", "setting": "MDA-MB-231; MDA-MB-231, 48 h", "value": 256, "unit": "nM"},
      {"measurement": "TGI", "setting": "MDA-MB-231; MDA-MB-231, 48 h", "value": 926, "unit": "nM"},
      {"measurement": "CC50", "setting": "MDA-MB-231; MDA-MB-231, 48 h, read-out: LC50 (the source's name)", "value": "> 100000", "unit": "nM"},
      {"measurement": "growth inhibition (GI)", "setting": "NCI-H522", "value": "Dose-dependent effect"},
      {"measurement": "GI50", "setting": "NCI-H522; NCI-H522, 48 h", "value": 33.5, "unit": "nM"},
      {"measurement": "TGI", "setting": "NCI-H522; NCI-H522, 48 h", "value": 240, "unit": "nM"},
      {"measurement": "CC50", "setting": "NCI-H522; NCI-H522, 48 h, read-out: LC50 (the source's name)", "value": "> 100000", "unit": "nM"},
      {"measurement": "growth inhibition (GI)", "setting": "RXF 393", "value": "Dose-dependent effect"},
      {"measurement": "GI50", "setting": "RXF 393; RXF 393, 48 h", "value": 128, "unit": "nM"},
      {"measurement": "TGI", "setting": "RXF 393; RXF 393, 48 h", "value": 403, "unit": "nM"},
      {"measurement": "Activity", "setting": "SK-BR-3 [17]", "value": 10.87, "unit": "%"}
    ]}
  ]
}
